# Test results reported in ChEMBL document CHEMBL1125170, “A novel series of selective leukotriene antagonists: exploration and optimization of the acidic region in 1,6-disubstituted indoles and indazoles” (1990).
# Values joined by “and” are separate entries in the source; they are usually repeats but may differ in a detail not shown here. Equal values may be shown once.
# How the values were obtained:
# Format in all cases: functional, Trachea
# [1] = species: Cavia porcellus; test: In vitro antagonism of 8 nM of peptidoleukotriene (LTE4) induced contraction of guinea pig tracheal spirals at 10 X E-7M concentration
# In short: (§1)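 Guinea pig tracheal spirals held at 37 °C in modified Krebs' (mM: NaCl 119, KCl 4.6, CaCl2 1.8, MgCl2 0.5, NaHCO3 24.9, NaH2PO4 1.0, glucose 11.1) plus indomethacin 5 μM, resting tension 2 g, isometric recording. After reproducible 8 nM LTE4 responses, compound added for 10 min, then rechallenged. % inhibition is adjusted for the paired vehicle tissue. At least four spirals, paired t test.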
# [2] = species: Cavia porcellus; test: In vitro antagonism of 8 nM of peptidoleukotriene (LTE4) induced contraction of guinea pig tracheal spirals at 1 X E-7M concentration; in short: as §1
# [3] = species: Cavia porcellus; test: Dissociation constant KB = [antagonist]/(dose ratio -1). KB determined in guinea pig tracheal spirals with LTE4 as agonist.
# In short: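 Isolated guinea pig tracheal strips in Krebs' buffer with indomethacin (5 μM), 37 °C, 95% O2/5% CO2, resting tension 2 g. Carbachol (30 μM) sets the maximum. Antagonist incubated 30 min, then cumulative LTE4 concentration–response curves in log increments, one curve per tissue. EC50 by linear regression, paired vehicle controls. KB = [antagonist]/(DR − 1) (Furchgott).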
# [4] = species: Cavia porcellus; test: In vitro antagonism of 8 nM of peptidoleukotriene (LTE4) induced contraction of guinea pig tracheal spirals at 100 X E-7M concentration; in short: as §1
# [5] = species: Cavia porcellus; test: In vitro antagonism of 8 nM of peptidoleukotriene (LTE4) induced contraction of guinea pig tracheal spirals at 33 X E-7M concentration; in short: as §1
Structure (SMILES),pKB [3],Antagonism [4] [%],also measured
CCCCC(CC)C(=O)Nc1ccc2ccn(Cc3ccc(C(=O)CS(=O)(=O)c4ccccc4)cc3OC)c2c1 (stereo unspecified),,,Antagonism [1]: 59%
CCCCC(CC)C(=O)Nc1ccc2ccn(Cc3ccc(C(=O)NS(=O)(=O)c4ccccc4)cc3)c2c1 (stereo unspecified),6.8,,Antagonism [2]: 42%
COc1cc(C(=O)NS(=O)(=O)c2ccccc2N)ccc1Cn1ccc2ccc(NC(=O)CC3CCCC3)cc21,9.9,,
CCCCC(CC)C(=O)Nc1ccc2ccn(Cc3ccc(C(=O)O)cc3C)c2c1 (stereo unspecified),,91,Antagonism [5]: 21%
CCCCC(CC)C(=O)Nc1ccc2ccn(Cc3ccc(C(=O)NS(=O)(=O)c4ccc(C)cc4)cc3OC)c2c1 (stereo unspecified),8.4,,
COc1ccc(OC)c(S(=O)(=O)NC(=O)c2ccc(Cn3ccc4ccc(NC(=O)CC5CCCC5)cc43)c(OC)c2)c1,9.1,,
CCCCCC(=O)Nc1ccc2ccn(Cc3ccc(-c4nn[nH]n4)cc3OC)c2c1,,,Antagonism [1]: 32%; Antagonism [5]: 86%
CCCCC(CC)C(=O)Nc1ccc2ccn(Cc3ccc(C(=O)O)c(OC)c3)c2c1 (stereo unspecified),,,Antagonism [1]: 15%
CCCCC(CC)C(=O)Nc1ccc2ccn(Cc3ccc(C(=O)Nc4ccccc4C(=O)O)cc3OC)c2c1 (stereo unspecified),,34,
CCCCC(CC)C(=O)Nc1ccc2ccn(Cc3ccc(C(=O)N[S+]([O-])c4ccccc4)cc3OC)c2c1 (stereo unspecified),,,Antagonism [5]: 34%
CCCCC(CC)C(=O)Nc1ccc2ccn(Cc3ccc(C(=O)NS(=O)(=O)C(C)C)cc3OC)c2c1 (stereo unspecified),,,Antagonism [1]: 47%
CCCCC(CC)C(=O)Nc1ccc2ccn(Cc3ccc(C(=O)O)c(Br)c3)c2c1 (stereo unspecified),,,Antagonism [5]: 33%
CCCCOc1cc(C(=O)O)ccc1Cn1ccc2ccc(NC(=O)C(CC)CCCC)cc21 (stereo unspecified),,83,Antagonism [5]: 44%
CCCCC(CC)C(=O)Nc1ccc2ccn(Cc3ccc(C(=O)NS(=O)(=O)c4ccc(OC)cc4)cc3OC)c2c1 (stereo unspecified),7.4,,
COc1cc(C(=O)NS(=O)(=O)c2cc(C)ccc2C)ccc1Cn1ccc2ccc(NC(=O)CC3CCCC3)cc21,8.4,,
COc1cc(C(=O)NS(=O)(=O)c2ccccc2C)ccc1Cn1ncc2ccc(NC(=O)CC3CCCC3)cc21,10.9,,
COc1cc(C(=O)NS(=O)(=O)c2ccccn2)ccc1Cn1ccc2ccc(NC(=O)CC3CCCC3)cc21,8.9,,
CCCCC(CC)C(=O)Nc1ccc2ccn(Cc3ccc(C(=O)NCC(=O)O)cc3OC)c2c1 (stereo unspecified),,43,
COc1cc(C(=O)NS(=O)(=O)c2cccs2)ccc1Cn1ccc2ccc(NC(=O)CC3CCCC3)cc21,9.6,,
COc1cc(C(=O)NS(=O)(=O)c2ccc3ccccc3c2)ccc1Cn1ccc2ccc(NC(=O)CC3CCCC3)cc21,8.3,,
COc1cc(C(=O)NS(=O)(=O)c2ccccc2OC)ccc1Cn1ccc2ccc(NC(=O)CC3CCCC3)cc21,9.7,,
CCCCC(CC)C(=O)Nc1ccc2ccn(Cc3ccc(C(=O)NS(=O)(=O)c4ccccc4)c(OC)c3)c2c1 (stereo unspecified),,,Antagonism [2]: 52%
CCCCC(CC)C(=O)Nc1ccc2ccn(Cc3ccc(C(=O)O)cc3Cl)c2c1 (stereo unspecified),,44,
CCCCC(CC)C(=O)Nc1ccc2ccn(Cc3ccc(C(=O)NO)cc3OC)c2c1 (stereo unspecified),,38,
CCCCC(CC)C(=O)Nc1ccc2ccn(Cc3ccc(C(=O)Nc4nn[nH]n4)cc3OC)c2c1 (stereo unspecified),,62,Antagonism [1]: 20%
CCCCC(CC)C(=O)Nc1ccc2ccn(Cc3ccc(S(=O)(=O)O)cc3)c2c1 (stereo unspecified),,48,
CCCCC(CC)C(=O)Nc1ccc2ccn(Cc3cccc(C(=O)O)c3)c2c1 (stereo unspecified),,31,

Structure (SMILES),pKB [3],Antagonism [4] [%],also measured
CCCCC(CC)C(=O)Nc1ccc2ccn(Cc3ccc(OC)c(C(=O)O)c3)c2c1 (stereo unspecified),,28,
CCCCC(CC)C(=O)Nc1ccc2cnn(Cc3ccc(-c4nn[nH]n4)cc3OC)c2c1 (stereo unspecified),7.1,,Antagonism [1]: 100%
COc1cc(-c2nn[nH]n2)ccc1Cn1ccc2ccc(NC(=O)OC3CCCC3)cc21,7.6,,Antagonism [1]: 62%
CCCCC(CC)C(=O)Nc1ccc2ccn(Cc3ccc(C(=O)NS(=O)(=O)c4ccccc4C)cc3OC)c2c1 (stereo unspecified),8.9,,
CCCCC(CC)C(=O)Nc1ccc2ccn(Cc3ccc(/C=C/C(=O)O)cc3OC)c2c1 (stereo unspecified),,31,
CCCCC(CC)C(=O)Nc1ccc2ccn(Cc3ccc(C(=O)NS(C)(=O)=O)cc3OC)c2c1 (stereo unspecified),,,Antagonism [1]: 100% and 60%
COc1cc(C(=O)NS(=O)(=O)c2ccccc2Cl)ccc1Cn1ccc2ccc(NC(=O)CC3CCCC3)cc21,9.8,,
CCCCC(CC)C(=O)Nc1ccc2ccn(Cc3cccc(C(=O)O)c3OC)c2c1 (stereo unspecified),,38,
CCCCC(CC)C(=O)Nc1ccc2ccn(Cc3ccc(C(=O)O)cc3OCCCc3nnn[nH]3)c2c1 (stereo unspecified),,,Antagonism [1]: 32%
CCCCC(CC)C(=O)Nc1ccc2ccn(Cc3ccc(C(=O)O)cc3OCCCC#N)c2c1 (stereo unspecified),,84,Antagonism [5]: 33%
CCCCC(CC)C(=O)Nc1ccc2ccn(Cc3ccc(C(=O)NS(=O)(=O)c4ccc([N+](=O)[O-])cc4)cc3OC)c2c1 (stereo unspecified),7.7,,
COc1cc(C(=O)N(C)S(=O)(=O)c2ccccc2)ccc1Cn1ccc2ccc(NC(=O)CC3CCCC3)cc21,,,Antagonism [2]: 42%
CCCCOC(=O)Nc1ccc2ccn(Cc3ccc(-c4nn[nH]n4)cc3OC)c2c1,7.2,,Antagonism [1]: 68%
CCCCC(CC)C(=O)Nc1ccc2ccn(Cc3ccc(C(=O)NS(=O)(=O)c4ccc(F)cc4)cc3OC)c2c1 (stereo unspecified),7.7,,
CCCCC(CC)C(=O)Nc1ccc2ccn(Cc3ccc(C(=O)O)cc3)c2c1 (stereo unspecified),,44,
CCCCC(CC)C(=O)Nc1ccc2ccn(Cc3ccc(C(=O)NS(=O)(=O)c4ccc(Cl)cc4)cc3OC)c2c1 (stereo unspecified),7.8,,
COc1cc(C(=O)NS(=O)(=O)c2ccccc2C)ccc1Cn1ncc2ccc(NC(=O)OC3CCCC3)cc21,10.2,,
CCCCC(CC)C(=O)Nc1ccc2ccn(Cc3ccc(C(=O)NS(=O)(=O)Cc4ccccc4)cc3OC)c2c1 (stereo unspecified),,89,
CCCCC(CC)C(=O)Nc1ccc2ccn(Cc3c(OC)cc(C(=O)NS(=O)(=O)c4ccccc4)cc3OC)c2c1 (stereo unspecified),8,,Antagonism [2]: 72%
CCCCC(CC)C(=O)Nc1ccc2ccn(Cc3c(OC)cc(C(=O)O)cc3OC)c2c1 (stereo unspecified),,,Antagonism [1]: 63%
COc1cc(C(=O)NS(=O)(=O)c2c(C)cccc2Cl)ccc1Cn1ccc2ccc(NC(=O)CC3CCCC3)cc21,8.8,,
COc1cc(-c2nn[nH]n2)ccc1Cn1ncc2ccc(NC(=O)OC3CCCC3)cc21,7.7,,Antagonism [1]: 100%; Antagonism [2]: 58%
CCCCC(CC)C(=O)Nc1ccc2ccn(Cc3ccc(C(=O)O)cc3F)c2c1 (stereo unspecified),,86,
CCCCC(CC)C(=O)Nc1ccc2ccn(Cc3ccc(S(=O)(=O)NC(=O)c4ccccc4)cc3)c2c1 (stereo unspecified),,37,
COc1cc(C(=O)O)ccc1Cn1ccc2ccc(NC(=O)CC3CCCC3)cc21,,,Antagonism [2]: 34%
CCCCC(CC)C(=O)Nc1ccc2ccn(Cc3ccc(C(=O)C(C#N)S(=O)(=O)c4ccccc4)cc3OC)c2c1 (stereo unspecified),8.1,,Antagonism [2]: 73%
